Laboratory results reported in ChEMBL document CHEMBL3352189 (J Med Chem, 2014).
In brackets after ≈: the same amount, converted by molar mass. Activity calls are given as the source filed them. The rule behind the calls is not given here.

Tests used:
Mus musculus [1] = assay: Toxicity in Venezuelan equine encephalitis virus TC83 infected C3H/HeN mouse assessed as body weight loss at 40 mg/kg/day, ip BID for 4 days; type: organism-based; set-up: route intraperitoneal; settings: in vivo, 96 h
Mus musculus [2] = assay: Toxicity in Venezuelan equine encephalitis virus TC83 infected C3H/HeN mouse assessed as induction of lethargy at 5 mg/kg/day, ip BID for 4 days; type: organism-based; set-up: route intraperitoneal; settings: in vivo, 96 h
Mus musculus [3] = assay: Toxicity in Venezuelan equine encephalitis virus TC83 infected C3H/HeN mouse assessed as induction of hunched posture at 5 mg/kg/day, ip BID for 4 days; type: organism-based; set-up: route intraperitoneal; settings: in vivo, 96 h
Mus musculus [4] = assay: Toxicity in Venezuelan equine encephalitis virus TC83 infected C3H/HeN mouse assessed as induction of ruffled fur at 5 mg/kg/day, ip BID for 4 days; type: organism-based; set-up: route intraperitoneal; settings: in vivo, 96 h
Mus musculus [5] = assay: Toxicity in Venezuelan equine encephalitis virus TC83 infected C3H/HeN mouse assessed as induction of ruffled fur at 40 mg/kg/day, ip BID for 4 days; type: organism-based; set-up: route intraperitoneal; settings: in vivo, 96 h
[6] = target: Adenosine receptor A2a (Homo sapiens) (UniProt P29274); assay: Displacement of [3H]CGS-21680 from human adenosine A2A receptor at 10 uM
[7] = target: Alpha-1B adrenergic receptor (Rattus norvegicus) (UniProt P15823); assay: Displacement of [3H]prazosin from rat adrenergic alpha1B receptor at 10 uM
[8] = target: Beta-2 adrenergic receptor (Homo sapiens) (UniProt P07550); assay: Displacement of [3H]CGP-12177 from human adrenergic beta2 receptor at 10 uM
[9] = target: Androgen receptor (Rattus norvegicus) (UniProt P15207); assay: Displacement of [3H]mibolerone from rat androgen receptor at 10 uM
Rattus norvegicus [10] = organism: Rattus norvegicus; assay: Displacement of [125I]omega-Conotoxin GVIA from rat N-type calcium channel at 10 uM
[11] = target: D(4) dopamine receptor (Homo sapiens) (UniProt P21917); assay: Displacement of [3H]spiperone from human dopamine D4.2 receptor at 10 uM
[12] = target: Estrogen receptor (Homo sapiens) (UniProt P03372); assay: Displacement of [3H]estradiol from human ERalpha at 10 uM
[13] = target: Gamma-aminobutyric acid type B receptor subunit 1 (Homo sapiens) (UniProt Q9UBS5); assay: Displacement of [3H]CGP-54626 from human GABA B1A receptor at 10 uM
[14] = target: Glucocorticoid receptor (Homo sapiens) (UniProt P04150); assay: Displacement of [3H]dexamethasone from human glucocorticoid receptor at 10 uM
[15] = target: Histamine H1 receptor (Homo sapiens) (UniProt P35367); assay: Displacement of [3H]pyrilamine from human histamine H1 receptor at 10 uM
[16] = target: Histamine H2 receptor (Homo sapiens) (UniProt P25021); assay: Displacement of [125I]aminopotentidine from human histamine H2 receptor at 10 uM
Mus musculus [17] = organism: Mus musculus; assay: Displacement of [125I]interleukin-1beta from mouse IL1 receptor at 10 uM
[18] = target: Neuropeptide Y receptor type 1 (Homo sapiens) (UniProt P25929); assay: Displacement of [125I]Peptide YY from human neuropeptide Y Y1 receptor at 10 uM
[19] = target: Delta-type opioid receptor (Homo sapiens) (UniProt P41143); assay: Displacement of [3H]naltrindole from human delta1 opiate receptor at 10 uM
[20] = target: Kappa-type opioid receptor (Homo sapiens) (UniProt P41145); assay: Displacement of [3H]diprenorphine from human kappa opiate receptor at 10 uM
[21] = target: Mu-type opioid receptor (Homo sapiens) (UniProt P35372); assay: Displacement of [3H]diprenorphine from human mu opiate receptor at 10 uM
hERG (KCNH2) = hERG (KCNH2) (Homo sapiens, UniProt Q12809); assay: Displacement of [3H]astemizole from human ERG channel at 10 uM; settings: probe [3H]astemizole
[22] = target: Prostaglandin E2 receptor EP4 subtype (Homo sapiens) (UniProt P35408); assay: Displacement of [3H]prostaglandin E2 from human EP4 […] at 10 uM
[23] = target: Sigma non-opioid intracellular receptor 1 (Homo sapiens) (UniProt Q99720); assay: Displacement of [3H]haloperidol from human sigma1 receptor at 10 uM
Rattus norvegicus [24] = organism: Rattus norvegicus; assay: Displacement of radioligand from rat sodium channel site 2 at 10 uM
[25] = target: Substance-P receptor (Homo sapiens) (UniProt P25103); assay: Displacement of [3H]substance P from human NK1 receptor 2 at 10 uM
[26] = target: Sodium-dependent serotonin transporter (Homo sapiens) (UniProt P31645); assay: Displacement of [3H]paroxetine from human SERT at 10 uM
[27] = test system: Venezuelan equine encephalitis virus; assay: Antiviral activity against Venezuelan equine encephalitis virus V3526 infected in Vero 76 cells assessed as reduction in virus-induced cytopathic effect after 2 days by Celltiter-Glo reagent based assay; type: functional, organism-based; settings: V3526, Vero 76, 48 h
[28] = test system: Venezuelan equine encephalitis virus; assay: Antiviral activity against Venezuelan equine encephalitis virus TrD infected in Vero 76 cells assessed as reduction in viral titer at 0.5 uM by crystal violet staining based microplaque assay relative to untreated control; type: functional, organism-based
[29] = Aqueous solubility in PBS buffer; type: physicochemical
Summary of the method: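 Solubility measured in 1× PBS at pH 7.4.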

[30] = Stability in 1:1 PBS/acetonitrile assessed as parent compound remaining; type: physicochemical; settings: buffer
Summary of the method: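 Aqueous stability measured after 48 h incubation, in PBS pH 7.4 or in 1:1 PBS/acetonitrile; reported as % parent remaining.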

[31] = Protein binding in human plasma at 10 uM; type: ADME, cell-free; settings: read-out: PPB (converted)
Cytochrome P450 1A2 = Cytochrome P450 1A2 (Homo sapiens, UniProt P05177); assay: Inhibition of human CYP1A2 at 10 uM; type: ADME
Summary of the method: (§1)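 Human CYP inhibition run with reference inhibitors as controls: α-naphthoflavone for CYP1A2 and ketoconazole for CYP3A4.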

CYP2D6 = CYP2D6 (Homo sapiens, UniProt P10635); assay: Inhibition of human CYP2D6 at 10 uM; type: ADME
CYP3A4 = CYP3A4 (Homo sapiens, UniProt P08684); assay: Inhibition of human CYP3A4 at 10 uM; type: ADME; summary of the method: as §1
[32] = Plasma concentration in C57BL/6 mouse at 5 mg/kg, ip administered as single dose measured after 120 mins by LC/MS analysis based RACE assay; type: ADME, organism-based; set-up: dose 5 mg/kg, route intraperitoneal
Summary of the method: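 Single intraperitoneal dose of 1, 5 or 10 mg/kg given to C57BL/6 mice, 3 mice per dose and time point, with a vehicle-control cohort. Plasma was sampled at 20 and 120 min post-dose and drug level measured by LC/MS. Each time point averaged two injections (<20% difference); values are means ± standard deviation in μM.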

[33] = Drug concentration in C57BL/6 mouse brain at 5 mg/kg, ip administered as single dose measured after 120 mins by LC/MS analysis based RACE assay; type: ADME, organism-based; set-up: dose 5 mg/kg, route intraperitoneal; settings: read-out: Drug uptake
Summary of the method: (§2)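 Brain tissue taken at the terminal 120 min point after one intraperitoneal dose (1, 5 or 10 mg/kg) in C57BL/6 mice, 3 per group, with a vehicle cohort. Drug level measured by LC/MS, averaging two injections per sample; reported as mean ± standard deviation, μM.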

[34] = Drug concentration in C57BL/6 mouse brain at 10 mg/kg, ip administered as single dose measured after 120 mins by LC/MS analysis based RACE assay; type: ADME, organism-based; set-up: dose 10 mg/kg, route intraperitoneal; settings: read-out: Drug uptake; summary of the method: as §2

Chain of Sodium-dependent serotonin transporter (Homo sapiens) (P31645 whole entry, looked up): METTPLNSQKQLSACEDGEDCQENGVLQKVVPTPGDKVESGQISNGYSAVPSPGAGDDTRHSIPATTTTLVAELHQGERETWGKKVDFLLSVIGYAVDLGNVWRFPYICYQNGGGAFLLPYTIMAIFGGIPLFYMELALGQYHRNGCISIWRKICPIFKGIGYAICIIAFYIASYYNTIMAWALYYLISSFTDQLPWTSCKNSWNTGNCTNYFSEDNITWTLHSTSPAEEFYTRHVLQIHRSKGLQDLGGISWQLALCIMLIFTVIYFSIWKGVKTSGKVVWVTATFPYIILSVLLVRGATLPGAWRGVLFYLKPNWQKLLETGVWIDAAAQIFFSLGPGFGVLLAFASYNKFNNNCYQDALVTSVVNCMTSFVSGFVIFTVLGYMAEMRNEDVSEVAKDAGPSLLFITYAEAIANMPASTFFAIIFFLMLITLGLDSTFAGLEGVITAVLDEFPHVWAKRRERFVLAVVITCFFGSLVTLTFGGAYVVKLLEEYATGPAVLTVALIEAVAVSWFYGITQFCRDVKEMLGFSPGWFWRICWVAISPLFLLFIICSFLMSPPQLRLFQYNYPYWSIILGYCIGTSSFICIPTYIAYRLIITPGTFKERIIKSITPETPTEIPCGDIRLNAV
Chain of Neuropeptide Y receptor type 1 (Homo sapiens) (P25929 whole entry): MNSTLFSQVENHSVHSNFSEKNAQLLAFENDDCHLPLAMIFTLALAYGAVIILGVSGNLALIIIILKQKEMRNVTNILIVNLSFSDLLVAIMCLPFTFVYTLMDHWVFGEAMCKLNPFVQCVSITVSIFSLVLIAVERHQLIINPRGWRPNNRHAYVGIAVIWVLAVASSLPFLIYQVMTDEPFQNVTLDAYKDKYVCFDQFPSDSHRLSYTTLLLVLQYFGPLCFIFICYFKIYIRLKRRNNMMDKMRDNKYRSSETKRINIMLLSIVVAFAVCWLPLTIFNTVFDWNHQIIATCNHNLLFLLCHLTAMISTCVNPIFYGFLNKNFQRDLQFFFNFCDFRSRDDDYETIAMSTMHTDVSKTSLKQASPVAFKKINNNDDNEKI
Chain of Estrogen receptor (Homo sapiens) (P03372 whole entry): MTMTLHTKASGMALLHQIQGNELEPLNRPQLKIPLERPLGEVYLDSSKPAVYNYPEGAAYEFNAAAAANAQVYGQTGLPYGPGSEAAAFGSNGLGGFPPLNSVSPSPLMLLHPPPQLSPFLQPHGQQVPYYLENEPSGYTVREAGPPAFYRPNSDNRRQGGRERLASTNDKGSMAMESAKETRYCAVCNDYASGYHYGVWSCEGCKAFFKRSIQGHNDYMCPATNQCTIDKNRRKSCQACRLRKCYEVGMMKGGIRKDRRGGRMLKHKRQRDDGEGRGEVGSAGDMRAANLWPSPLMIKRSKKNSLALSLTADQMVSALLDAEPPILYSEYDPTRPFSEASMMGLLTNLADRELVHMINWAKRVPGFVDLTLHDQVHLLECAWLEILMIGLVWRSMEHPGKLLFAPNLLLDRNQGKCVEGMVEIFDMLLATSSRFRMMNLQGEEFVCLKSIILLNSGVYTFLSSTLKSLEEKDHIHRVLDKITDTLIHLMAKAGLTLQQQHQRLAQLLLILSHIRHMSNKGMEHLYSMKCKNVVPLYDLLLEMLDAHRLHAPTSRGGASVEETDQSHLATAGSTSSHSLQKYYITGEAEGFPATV
Chain of Beta-2 adrenergic receptor (Homo sapiens) (P07550 whole entry, looked up): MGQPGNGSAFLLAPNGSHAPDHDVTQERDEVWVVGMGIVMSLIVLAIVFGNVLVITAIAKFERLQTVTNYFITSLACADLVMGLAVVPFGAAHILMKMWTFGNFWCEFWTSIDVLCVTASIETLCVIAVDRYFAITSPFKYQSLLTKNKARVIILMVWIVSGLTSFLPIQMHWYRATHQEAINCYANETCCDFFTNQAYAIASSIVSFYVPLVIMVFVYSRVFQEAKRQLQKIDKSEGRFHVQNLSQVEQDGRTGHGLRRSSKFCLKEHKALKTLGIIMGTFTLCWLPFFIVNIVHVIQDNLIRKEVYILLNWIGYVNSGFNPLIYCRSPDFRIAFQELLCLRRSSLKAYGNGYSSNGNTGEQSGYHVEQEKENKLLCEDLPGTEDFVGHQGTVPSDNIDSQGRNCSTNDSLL
Chain of Androgen receptor (Rattus norvegicus) (P15207 whole entry S389L): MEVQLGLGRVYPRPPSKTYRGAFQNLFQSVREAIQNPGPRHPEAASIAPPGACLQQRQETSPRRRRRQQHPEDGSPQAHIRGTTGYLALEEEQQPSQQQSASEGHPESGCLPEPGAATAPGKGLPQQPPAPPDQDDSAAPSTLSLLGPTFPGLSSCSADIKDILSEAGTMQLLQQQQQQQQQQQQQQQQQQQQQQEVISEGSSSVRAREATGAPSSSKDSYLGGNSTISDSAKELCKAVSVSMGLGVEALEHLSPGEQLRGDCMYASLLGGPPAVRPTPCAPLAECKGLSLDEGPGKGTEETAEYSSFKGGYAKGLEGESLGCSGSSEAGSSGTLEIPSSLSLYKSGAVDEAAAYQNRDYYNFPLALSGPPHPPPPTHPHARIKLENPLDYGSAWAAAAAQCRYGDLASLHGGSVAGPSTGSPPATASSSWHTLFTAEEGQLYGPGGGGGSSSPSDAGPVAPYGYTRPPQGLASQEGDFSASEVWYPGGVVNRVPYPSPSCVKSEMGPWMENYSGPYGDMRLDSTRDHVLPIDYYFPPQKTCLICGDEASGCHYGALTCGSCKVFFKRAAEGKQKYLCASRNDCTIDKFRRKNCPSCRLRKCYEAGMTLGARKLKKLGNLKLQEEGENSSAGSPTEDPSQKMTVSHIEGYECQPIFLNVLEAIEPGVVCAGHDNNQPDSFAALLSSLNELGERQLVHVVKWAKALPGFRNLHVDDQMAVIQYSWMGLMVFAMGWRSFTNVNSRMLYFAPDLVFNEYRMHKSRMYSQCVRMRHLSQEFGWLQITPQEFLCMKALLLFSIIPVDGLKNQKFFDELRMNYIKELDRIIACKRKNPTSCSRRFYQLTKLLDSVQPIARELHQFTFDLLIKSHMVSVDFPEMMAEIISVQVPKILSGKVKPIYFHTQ
Chain of Delta-type opioid receptor (Homo sapiens) (P41143 whole entry): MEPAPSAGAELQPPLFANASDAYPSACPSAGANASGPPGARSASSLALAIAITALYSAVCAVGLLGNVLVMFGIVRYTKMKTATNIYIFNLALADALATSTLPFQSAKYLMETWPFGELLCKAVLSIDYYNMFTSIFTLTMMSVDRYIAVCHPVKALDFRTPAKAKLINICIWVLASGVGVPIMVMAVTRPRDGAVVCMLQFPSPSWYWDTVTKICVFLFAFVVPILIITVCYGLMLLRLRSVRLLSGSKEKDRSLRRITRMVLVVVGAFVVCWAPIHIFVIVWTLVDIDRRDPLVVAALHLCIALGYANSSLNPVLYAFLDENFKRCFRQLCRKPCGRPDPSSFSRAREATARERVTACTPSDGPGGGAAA
Chain of Histamine H1 receptor (Homo sapiens) (P35367 whole entry): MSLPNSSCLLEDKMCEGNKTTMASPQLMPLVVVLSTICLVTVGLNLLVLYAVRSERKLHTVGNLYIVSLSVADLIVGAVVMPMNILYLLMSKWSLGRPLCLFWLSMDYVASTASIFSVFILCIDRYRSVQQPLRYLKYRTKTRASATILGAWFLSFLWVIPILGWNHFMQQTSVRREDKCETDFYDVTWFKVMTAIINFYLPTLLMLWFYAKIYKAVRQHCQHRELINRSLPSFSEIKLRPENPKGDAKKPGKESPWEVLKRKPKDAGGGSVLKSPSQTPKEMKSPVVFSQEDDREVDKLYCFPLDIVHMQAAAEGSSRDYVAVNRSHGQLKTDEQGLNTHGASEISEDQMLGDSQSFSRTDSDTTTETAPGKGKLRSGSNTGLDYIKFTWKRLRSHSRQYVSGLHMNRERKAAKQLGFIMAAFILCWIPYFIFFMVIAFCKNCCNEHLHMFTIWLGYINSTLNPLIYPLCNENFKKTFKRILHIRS
Chain of Prostaglandin E2 receptor EP4 subtype (Homo sapiens) (P35408 whole entry): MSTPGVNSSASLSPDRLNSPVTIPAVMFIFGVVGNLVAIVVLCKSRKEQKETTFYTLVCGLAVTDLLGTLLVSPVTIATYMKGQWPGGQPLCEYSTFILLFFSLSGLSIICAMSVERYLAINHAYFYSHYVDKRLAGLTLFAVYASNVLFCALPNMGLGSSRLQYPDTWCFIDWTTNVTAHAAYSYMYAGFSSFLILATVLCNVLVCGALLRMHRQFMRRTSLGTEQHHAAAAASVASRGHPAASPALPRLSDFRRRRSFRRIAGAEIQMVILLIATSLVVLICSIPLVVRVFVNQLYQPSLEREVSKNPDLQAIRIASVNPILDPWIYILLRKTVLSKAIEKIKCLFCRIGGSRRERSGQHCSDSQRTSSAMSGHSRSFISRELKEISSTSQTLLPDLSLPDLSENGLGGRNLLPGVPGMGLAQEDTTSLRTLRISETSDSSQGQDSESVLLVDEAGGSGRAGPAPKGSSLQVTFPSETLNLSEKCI
Chain of Substance-P receptor (Homo sapiens) (P25103 whole entry): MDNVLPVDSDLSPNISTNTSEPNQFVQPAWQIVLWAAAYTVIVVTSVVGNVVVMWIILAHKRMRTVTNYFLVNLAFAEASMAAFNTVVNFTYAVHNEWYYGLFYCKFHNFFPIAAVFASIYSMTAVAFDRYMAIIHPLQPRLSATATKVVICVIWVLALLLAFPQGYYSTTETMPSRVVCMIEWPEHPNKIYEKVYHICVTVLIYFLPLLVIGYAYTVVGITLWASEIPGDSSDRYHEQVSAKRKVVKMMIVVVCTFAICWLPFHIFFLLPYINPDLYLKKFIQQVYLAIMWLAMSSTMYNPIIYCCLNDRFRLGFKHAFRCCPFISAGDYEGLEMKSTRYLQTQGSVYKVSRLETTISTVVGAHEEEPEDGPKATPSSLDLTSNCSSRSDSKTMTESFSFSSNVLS
Chain of Sigma non-opioid intracellular receptor 1 (Homo sapiens) (Q99720 whole entry): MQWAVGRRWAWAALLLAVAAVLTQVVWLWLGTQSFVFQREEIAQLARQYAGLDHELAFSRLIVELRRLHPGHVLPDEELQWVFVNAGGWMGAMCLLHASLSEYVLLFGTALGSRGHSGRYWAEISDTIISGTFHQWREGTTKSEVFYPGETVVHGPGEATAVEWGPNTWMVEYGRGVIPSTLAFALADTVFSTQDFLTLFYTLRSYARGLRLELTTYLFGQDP

Question: Which Activity (Mus musculus [1]) does the source give for CN1CCN(C)/C(=N/c2ccc([N+](=O)[O-])cc2C(=O)Nc2ccccc2)C1 here?
Answer: Non-toxic

Question: And the Activity (Mus musculus [2])?
Answer: Non-toxic

Question: What about the Activity (Mus musculus [3]) of the same compound?
Answer: Non-toxic

Question: And the Activity (Mus musculus [4])?
Answer: Non-toxic

Question: What about the Activity (Mus musculus [5]) of the same compound?
Answer: Non-toxic

Question: And the inhibition [6]?
Answer: 17%

Question: And the inhibition [7]?
Answer: -1.17%

Question: And the inhibition [8]?
Answer: 6.39%

Question: And the inhibition [9]?
Answer: 1.1%

Question: And the inhibition (Rattus norvegicus [10])?
Answer: 22.7%

Question: And the inhibition [11]?
Answer: 11.2%

Question: And the inhibition [12]?
Answer: 10%

Question: What about the inhibition [13] of the same compound?
Answer: 35.9%

Question: And the inhibition [14]?
Answer: 10.2%

Question: What about the inhibition [15] of the same compound?
Answer: 12.3%

Question: What about the inhibition [16] of the same compound?
Answer: 20.4%

Question: What about the inhibition (Mus musculus [17]) of the same compound?
Answer: 3.11%

Question: And the inhibition [18]?
Answer: 25.9%

Question: What about the inhibition [19] of the same compound?
Answer: -2.18%

Question: What about the inhibition [20] of the same compound?
Answer: 9.71%

Question: And the inhibition [21]?
Answer: 25.4%

Question: What about the inhibition at 10 µM (hERG (KCNH2)) of the same compound?
Answer: 30%

Question: And the inhibition [22]?
Answer: 4.82%

Question: What about the inhibition [23] of the same compound?
Answer: 6.54%

Question: And the inhibition (Rattus norvegicus [24])?
Answer: 9.27%

Question: And the inhibition [25]?
Answer: 8.19%

Question: What about the inhibition [26] of the same compound?
Answer: -5.97%

Question: What about the EC50 [27] of the same compound?
Answer: 20 nM

Question: And the inhibition [28]?
Answer: Active

Question: What about the solubility [29] of the same compound?
Answer: 40.4 µg/mL (≈ 110 µM)

Question: What about the Stability [30] of the same compound?
Answer: 95.9%

Question: What about the fraction unbound at 10 µM [31] of the same compound?
Answer: 0.23

Question: What about the “inhibition (INH)” value (Cytochrome P450 1A2) of the same compound?
Answer: 1.5%

Question: And the inhibition at 10 µM (CYP2D6)?
Answer: 28%

Question: What about the inhibition at 10 µM (CYP3A4) of the same compound?
Answer: 18%

Question: What about the concentration at 2 h [32] of the same compound?
Answer: 290 nM

Question: And the concentration at 2 h [33]?
Answer: 210 nM

Question: What about the concentration at 2 h [34] of the same compound?
Answer: 350 nM
